Reference: ChEMBL document CHEMBL4041481, “Linker-switch approach towards new ATP binding site inhibitors of DNA gyrase B” (Eur J Med Chem, 2017)

How the values were obtained:
[1] = target: T1, DNA gyrase subunit B (Escherichia coli, UniProt P0AES6); assay: Inhibition of Escherichia coli ATCC 25922 DNA gyrase B using relaxed pNO1 DNA as substrate incubated for 30 mins and measured by sybrGOLD staining based fluorescence assay
[2] = target: DNA gyrase subunit B (Escherichia coli) (UniProt P0AES6); assay: Inhibition of Escherichia coli DNA ATCC 25922 gyrase B assessed as residual activity at 100 uM using relaxed pNO1 DNA as substrate incubated for 30 mins and measured by sybrGOLD staining based fluorescence assay; conditions: Escherichia coli ATCC 25922
Method in brief: (§1)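 Gyrase supercoiling with 1.5 U enzyme and 0.75 µg relaxed pNO1 plasmid. 30 min at 37 °C, stopped with pH 5.0 TF buffer. Triplex capture on immobilized biotinylated oligonucleotide, 30 min at room temperature. Residual activity at 100 µM; 1% DMSO negative control.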

[3] = target: DNA gyrase subunit B (Staphylococcus aureus) (UniProt P0A0K8); assay: Inhibition of Staphylococcus aureus DNA gyrase B assessed as residual activity at 100 uM using relaxed pNO1 DNA as substrate incubated for 30 mins and measured by sybrGOLD staining based fluorescence assay
Method in brief: as §1, with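 “temperature. Washed, SybrGOLD-stained, fluorescence 485/535 nm.” for “temperature.”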

[4] = target: T1, DNA gyrase subunit B; assay: Binding affinity to Escherichia coli ATCC 25922 DNA gyrase B by surface plasmon resonance assay
Method in brief: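 Running buffer: 10 mM Hepes, 150 mM NaCl, 3 mM EDTA, 0.005% P20, pH 7.4, plus 1% DMSO. Injections at 30 µL/min for 90 s, 120 s dissociation. At least eight concentrations, three parallel titrations. Kd from 1:1 steady-state fit of responses 5 s before injection end.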

[5] = target: DNA gyrase subunit B (Staphylococcus aureus, UniProt P0A0K8); assay: Inhibition of Staphylococcus aureus DNA gyrase B using relaxed pNO1 DNA as substrate incubated for 30 mins and measured by sybrGOLD staining based fluorescence assay
[6] = Inhibition of Staphylococcus aureus DNA gyrase using relaxed pBR322 DNA as substrate after 3 hrs by agarose electrophoresis
[7] = Inhibition of Escherichia coli DNA gyrase using relaxed pBR322 DNA as substrate after 3 hrs by agarose electrophoresis

Row | IC50 [1] [µM] | Activity [2] [%] | SMILES | other results
1 | 49.2 |  | O=C(O)C(=O)N1CCC(NC(=O)c2cc(Br)c(Br)[nH]2)CC1 | 
2 |  | 100 | O=C(O)CCC(=O)N1CCC(NC(=O)c2ccc[nH]2)CC1 | 
3 | 480 |  | COC(=O)c1ccc(C(=O)N2CCC(NC(=O)c3cc(Br)c(Br)[nH]3)CC2)cc1 | 
4 |  | 100 | COC(=O)CCNC(=O)[C@H]1CC[C@@H](NC(=O)c2cc(Br)c(Br)[nH]2)CC1 | 
5 | 20 |  | COC(=O)CCC(=O)N1CCC(NC(=O)c2[nH]c(C)c(Cl)c2Cl)CC1 | 
6 |  | 100 | C=CCN(C(=O)c1cc2ccccc2[nH]1)C1CCN(C(=O)CCC(=O)O)CC1 | 
7 |  | 100 | COC(=O)CCC(=O)N1CCC(N(Cc2ccccc2)C(=O)c2cc(Br)c(Br)[nH]2)CC1 | 
8 | 49.5 |  | O=C(O)c1cccc(CN2CCC(NC(=O)c3cc(Br)c(Br)[nH]3)CC2)c1 | Activity [3]: 100%; Kd [4]: 11.2 µM
9 |  | 100 | Nc1ncc(C(=O)N2CCN(Cc3ccc[nH]3)CC2)[nH]1 | 
10 |  | 100 | COC(=O)CNC(=O)[C@H]1CC[C@H](CNC(=O)c2cc(Br)c(Br)[nH]2)CC1 | 
11 | 4.35 |  | CCOC(=O)C(=O)N1CCC(NC(=O)c2cc(Br)c(Br)[nH]2)CC1 | Activity [3]: 74%
12 | > 50 |  | CC(C)(C)OC(=O)N1CCC(NC(=O)c2cc(Br)c(Br)[nH]2)CC1 | 
13 |  | 100 | O=C(O)CCC(=O)N1CCC(N(Cc2ccccc2)C(=O)c2cc3ccccc3[nH]2)CC1 | 
14 | 15.1 |  | O=C(O)CNC(=O)[C@H]1CC[C@H](NC(=O)c2cc(Br)c(Br)[nH]2)CC1 | 
15 |  | 100 | CC(C)(C)OC(=O)N1CCC(NC(=O)c2cc3ccccc3[nH]2)CC1 | 
16 |  | 100 | Nc1ncc(C(=O)N2CCN(C(=O)c3cccnc3)CC2)[nH]1 | 

Row | IC50 [1] [µM] | Activity [2] [%] | SMILES | other results
17 |  | 100 | COC(=O)c1cccc(CN2CCC(NC(=O)c3cc(Br)c(Br)[nH]3)CC2)c1 | 
18 | 20.9 |  | COC(=O)CCC(=O)N1CCC(NC(=O)c2cc(Br)c(Br)[nH]2)CC1 | 
19 |  | 100 | COC(=O)CCC(=O)N1CCC(NC(=O)c2ccc[nH]2)CC1 | 
20 |  | 29 | C=CCN(C(=O)c1cc(Br)c(Br)[nH]1)C1CCN(C(=O)CCC(=O)O)CC1 | 
21 | 14.9 |  | O=C(O)c1ccc(C(=O)N2CCC(NC(=O)c3cc(Br)c(Br)[nH]3)CC2)cc1 | Activity [3]: 84%; Kd [4]: 256 µM
22 | 10.8 |  | O=C(O)CC(=O)N1CCC(NC(=O)c2cc(Br)c(Br)[nH]2)CC1 | Activity [3]: 80%
23 | 8.08 |  | O=C(NC1CCN(C(=O)c2ccc(O)c(O)c2)CC1)c1cc(Cl)c(Cl)[nH]1 | 
24 |  | 100 | Nc1ncc(C(=O)N2CCN(C(=O)[C@@H]3CCCN3)CC2)[nH]1 | 
25 |  | 100 | O=C(O)CCNC(=O)[C@H]1CC[C@H](NC(=O)c2cc(Br)c(Br)[nH]2)CC1 | 
26 |  | 78 | COC(=O)CC(=O)N1CCN(C(=O)c2cc(Br)c(Br)[nH]2)CC1 | 
27 | 150 |  | O=C(NC1CCN(C(=O)c2ccc(O)c(O)c2)CC1)c1cc2ccccc2[nH]1 | 
28 |  | 100 | COC(=O)CCC(=O)N1CCC(N(Cc2ccccc2)C(=O)c2cc3ccccc3[nH]2)CC1 | 
29 |  | 100 | C=CCN(C(=O)c1cc2ccccc2[nH]1)C1CCN(C(=O)CCC(=O)OC)CC1 | 
30 |  | 100 | COC(=O)CCNC(=O)[C@H]1CC[C@H](CNC(=O)c2cc(Br)c(Br)[nH]2)CC1 | 
31 |  | 88 | COC(=O)c1ccc(C(=O)N2CCC(NC(=O)c3cc4ccccc4[nH]3)CC2)cc1 | 

Further lines, the compound ahead of its results:

Row | SMILES | IC50 [1] [µM] | Activity [2] [%] | other results
32 | O=C(O)c1ccc(CN2CCC(NC(=O)c3cc(Br)c(Br)[nH]3)CC2)cc1 | 63.1 |  | Activity [3]: 100%
33 | Nc1ncc(C(=O)N2CCN(C(=O)c3c[nH]c4ccccc34)CC2)[nH]1 |  | 100 | 
34 | C=CCN(C(=O)c1cc(Br)c(Br)[nH]1)C1CCN(C(=O)CCC(=O)OC)CC1 |  | 36 | 
35 | O=C(O)CCNC(=O)[C@H]1CC[C@H](CNC(=O)c2cc(Br)c(Br)[nH]2)CC1 |  | 100 | 
36 | COC(=O)CC(=O)N1CCC(NC(=O)c2cc3ccccc3[nH]2)CC1 |  | 100 | 
37 | COC(=O)CCNC(=O)[C@H]1CC[C@H](NC(=O)c2cc(Br)c(Br)[nH]2)CC1 |  | 100 | 
38 | O=C(NC1CCN(C(=O)c2ccc(O)c(O)c2)CC1)c1cc(Br)c(Br)[nH]1 | 2.84 |  | 
39 | N#Cc1ccc(C(=O)N2CCC(NC(=O)c3cc(Br)c(Br)[nH]3)CC2)cc1 |  | 100 | 
40 | COC(=O)CNC(=O)[C@H]1CC[C@@H](NC(=O)c2cc(Br)c(Br)[nH]2)CC1 |  | 100 | 
41 | O=C(O)CNC(=O)[C@H]1CC[C@@H](NC(=O)c2cc(Br)c(Br)[nH]2)CC1 |  | 100 | 
42 | COC(=O)c1ccc(CN2CCC(NC(=O)c3cc(Br)c(Br)[nH]3)CC2)cc1 |  | 100 | 
43 | O=C(O)CCNC(=O)[C@H]1CC[C@@H](NC(=O)c2cc(Br)c(Br)[nH]2)CC1 | 100 |  | 
44 | O=C(O)CC(=O)N1CCC(NC(=O)c2cc3ccccc3[nH]2)CC1 | 100 |  | 
45 | Cc1[nH]c(C(=O)NC2CCN(C(=O)CCC(=O)O)CC2)c(Cl)c1Cl | 0.48 |  | 
46 | O=C(O)CCC(=O)N1CCC(NC(=O)c2cc(Br)c(Br)[nH]2)CC1 | 1.55 |  | IC50 ([5]; read-out: IC50): 93.8 µM; Kd [4]: 12.6 µM
47 | O=C(O)CCC(=O)N1CCC(N(Cc2ccccc2)C(=O)c2cc(Br)c(Br)[nH]2)CC1 | 49.5 |  | Kd [4]: 11.2 µM
48 | O=C(O)CC(=O)N1CCN(C(=O)c2cc(Br)c(Br)[nH]2)CC1 | 1080 |  | IC50 [5]: Not Active
49 | CO[C@@H]1[C@@H](OC(N)=O)[C@@H](O)[C@H](Oc2ccc3c(O)c(NC(=O)c4ccc(O)c(CC=C(C)C)c4)c(=O)oc3c2C)OC1(C)C [NOVOBIOCIN] |  |  | IC50 [6]: 0.01 µM; IC50 [7]: 0.08 µM
50 | O=C(O)CCCC(=O)N1CCC(NC(=O)c2cc(Br)c(Br)[nH]2)CC1 | 3.18 |  | Activity [3]: 71%
51 | COC(=O)CC(=O)N1CCC(NC(=O)c2cc(Br)c(Br)[nH]2)CC1 | 13.7 |  | 
52 | COC(=O)CCC(=O)N1CCC(NC(=O)c2cc3ccccc3[nH]2)CC1 |  | 100 | 
53 | Nc1ncc(C(=O)N2CCN(C(=O)c3ccc[nH]3)CC2)[nH]1 |  | 100 | 
54 | COC(=O)CNC(=O)[C@H]1CC[C@H](NC(=O)c2cc(Br)c(Br)[nH]2)CC1 |  | 100 | 
55 | O=C(O)c1ccc(C(=O)N2CCC(NC(=O)c3cc4ccccc4[nH]3)CC2)cc1 |  | 100 | 
56 | COC(=O)CCCC(=O)N1CCC(NC(=O)c2cc(Br)c(Br)[nH]2)CC1 | 11.2 |  | 
57 | O=C(O)CCC(=O)N1CCC(NC(=O)c2cc3ccccc3[nH]2)CC1 |  | 100 | 
